Key:
[1] = tested on: Rattus norvegicus; test: In vivo triglyceride lowering activity, dosed at 0.03 % of the diet; assay type: functional
Summary of the method: (§1)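 Male CFE or CD-1 Sprague-Dawley rats, 140-150 g; 8 per control group, 4 per test group. Compound mixed into ground chow (w/w) via MeOH-CHCl3 (1:3) solution, solvent evaporated; controls got solvent-treated chow. Fed ad libitum 5 days, food intake monitored, killed fed and bled. Serum sterols and triglycerides by adapted autoanalyzer methods; mean percent of control, Student's t test.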

[2] = tested on: Rattus norvegicus; test: In vivo triglyceride lowering activity dosed at 0.10 % of the diet; assay type: functional; summary of the method: as §1
[3] = tested on: Rattus norvegicus; test: In vivo Sterol lowering activity at dose as 0.01 % of the diet; assay type: functional; summary of the method: as §1
[4] = tested on: Rattus norvegicus; test: In vivo sterol lowering activity dosed at 0.10 % of the diet; assay type: functional; summary of the method: as §1
[5] = tested on: Rattus norvegicus; test: In vivo Sterol lowering activity at dose as 0.03 % of the diet; assay type: functional; summary of the method: as §1
[6] = tested on: Rattus norvegicus; test: In vivo Triglyceride lowering activity at dose as 0.01 % of the diet; assay type: functional; summary of the method: as §1
[7] = biological target: T1, Sterol O-acyltransferase 1 (Rattus norvegicus) (UniProt O70536); test: In vitro inhibitory activity against acyl coenzyme A:cholesterol acyltransferase (ACAT); set-up: concentration or dose not given beside the values; conditions: concentration not given here
T1 sequence (whole entry): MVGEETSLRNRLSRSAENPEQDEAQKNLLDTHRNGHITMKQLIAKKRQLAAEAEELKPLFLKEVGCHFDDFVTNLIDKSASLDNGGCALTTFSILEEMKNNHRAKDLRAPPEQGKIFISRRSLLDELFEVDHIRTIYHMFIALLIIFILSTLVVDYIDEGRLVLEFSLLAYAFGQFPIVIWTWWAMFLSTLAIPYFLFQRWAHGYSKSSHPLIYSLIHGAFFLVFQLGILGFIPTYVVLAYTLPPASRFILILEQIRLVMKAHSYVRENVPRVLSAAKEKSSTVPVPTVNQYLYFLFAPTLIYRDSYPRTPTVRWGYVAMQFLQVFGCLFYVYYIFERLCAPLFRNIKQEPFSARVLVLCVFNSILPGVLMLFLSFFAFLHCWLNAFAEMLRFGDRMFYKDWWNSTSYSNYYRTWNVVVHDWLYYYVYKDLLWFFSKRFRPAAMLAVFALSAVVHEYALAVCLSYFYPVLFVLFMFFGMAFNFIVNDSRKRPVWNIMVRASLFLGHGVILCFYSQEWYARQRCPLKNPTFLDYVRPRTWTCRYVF
Summary of the method: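 ACAT enzyme from rat adrenal homogenate in 0.2 M KH2PO4 buffer pH 7.4, 1000g 15 min 5 °C supernatant (microsomal fraction). Supernatant + BSA (50 mg/mL) + compound at final 5.2 μg/mL + buffer preincubated 10 min 37 °C; [14C]oleoyl-CoA (0.4 μCi) added, 30 min 37 °C. Lipids extracted, TLC; cholesteryl ester zone counted. Mean % inhibition vs no-compound control; Student's t test.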

[8] = tested on: Rattus norvegicus; test: In vivo Sterol lowering activity at dose as 0.10 % of the diet.; assay type: functional; summary of the method: as §1
[9] = tested on: Rattus norvegicus; test: In vivo Sterol lowering activity at dose as 0.03 % of the diet.; assay type: functional; summary of the method: as §1
[10] = tested on: Rattus norvegicus; test: In vivo triglyceride lowering activity, dosed at 0.01 % of the diet.; assay type: functional; summary of the method: as §1
[11] = tested on: Rattus norvegicus; test: In vivo Sterol lowering activity at dose as 0.025 % of the diet; assay type: functional; summary of the method: as §1
[12] = tested on: Rattus norvegicus; test: In vivo Sterol lowering activity at dose as 0.05 % of the diet; assay type: functional; summary of the method: as §1
[13] = tested on: Rattus norvegicus; test: In vivo triglyceride lowering activity dosed at 0.05 % of the diet; assay type: functional; summary of the method: as §1
[14] = tested on: Rattus norvegicus; test: In vivo Triglyceride lowering activity at dose as 0.025 % of the diet; assay type: functional; summary of the method: as §1
[15] = tested on: Rattus norvegicus; test: In vivo Triglyceride lowering activity at dose as 0.03 % of the diet.; assay type: functional; summary of the method: as §1
[16] = tested on: Rattus norvegicus; test: In vivo triglyceride lowering activity, dosed at 0.10 % of the diet.; assay type: functional; summary of the method: as §1

| inhibition [7] [%] | Structure (SMILES) | serum triglycerides, percent of control [1] [%] | serum triglycerides, percent of control [2] [%] | Diet [3] [%] | serum sterol, percent of control [4] [%] | Diet [5] [%] | Diet [6] [%] | serum sterol, percent of control [8] [%] | serum sterol level, percent of control [9] [%] | Diet [10] [%] | Diet [11] [%] | Diet [12] [%] | Diet [13] [%] | Diet [14] [%] | Diet [15] [%] | Diet [16] [%] |
| --- | --- | --- | --- | --- | --- | --- | --- | --- | --- | --- | --- | --- | --- | --- | --- | --- |
| – | CCCCCCCCCCCCCNc1ccc(C(=O)[O-])cc1.[Na+] | 70 | <62 | 110 | <76 | 90 | <60 | – | – | – | – | – | – | – | – | – |
| 29 | O=C(O)c1ccc(NCCCc2cccc(Cl)c2)cc1 | 48 | 55 | 82 | – | – | 64 | 85 | 90 | – | – | – | – | – | – | – |
| – | CCCCCCCCCCCCNc1ccc(C(=O)[O-])cc1.[Na+] | <56 | <34 | 89 | 88 | 92 | <72 | – | – | – | – | – | – | – | – | – |
| 22 | O=C(O)c1ccc(NCCCCCCc2ccc(Cl)cc2)cc1 | 65 | 43 | 81 | – | 78 | – | 82 | – | 61 | – | – | – | – | – | – |
| 15 | CCCCCCCCc1ccc(CNc2ccc(C(=O)O)cc2)s1 | 70 | 70 | 85 | <72 | <76 | 82 | – | – | – | – | – | – | – | – | – |
| 8 | CCCCCCCCCCCCCCCCNc1ccc(C(=O)OCC)cc1 | – | <69 | – | 98 | – | – | – | – | – | 109 | 103 | <54 | <70 | – | – |
| < 57 | O=C(O)c1ccc(NCCCCCCCCCCCCc2cccs2)cc1 | <50 | <42 | 85 | <70 | <81 | <59 | – | – | – | – | – | – | – | – | – |
| – | CCCCCCCCCCCCCCCCNc1ccc(C(=O)O)cc1 [CETABEN] | <45 | <31 | <72 | <54 | <71 | <71 | – | – | – | – | – | – | – | – | – |
| – | CCCCCCCCCCCCCCCCCCCNc1ccc(C(=O)[O-])cc1.[Na+] | 99 | <70 | 93 | 98 | 98 | 102 | – | – | – | – | – | – | – | – | – |
| < 35 | CCCCCCCCCCOc1ccc(CNc2ccc(C(=O)O)cc2)cc1 | – | <37 | – | <82 | – | – | – | – | – | 97 | <90 | <51 | <54 | – | – |
| < 32 | CCCCCCCCc1ccc(CNc2ccc(C(=O)OCC)cc2)s1 | <59 | <61 | 97 | 82 | 90 | 100 | – | – | – | – | – | – | – | – | – |
| 40 | O=C(CCCCC(=O)c1ccc(Cl)cc1)Nc1ccc(C(=O)O)cc1 | – | 56 | 82 | – | – | – | 97 | 94 | 94 | – | – | – | – | 70 | – |
| < 53 | O=C(O)c1ccc(NCCCCCCCCCC/C=C/c2cccs2)cc1 | <59 | <41 | <84 | <73 | <83 | 69 | – | – | – | – | – | – | – | – | – |
| – | CCCCCCCCCCCCCCCCCCNc1ccc(C(=O)[O-])cc1.[Na+] | <76 | <52 | <84 | 79 | 86 | 90 | – | – | – | – | – | – | – | – | – |
| < 72 | CCOC(=O)c1ccc(NCCCCCCCCCCCn2ccnc2)cc1 | 92 | <57 | 89 | 89 | 100 | 78 | – | – | – | – | – | – | – | – | – |
| < 63 | CCOC(=O)c1ccc(NCCCCCCCCCCc2ccccc2)cc1 | <58 | <77 | 100 | <89 | <84 | 77 | – | – | – | – | – | – | – | – | – |
| 22 | Cl.O=C(O)c1ccc(NCCCCCCCCCCCn2ccnc2)cc1 | <48 | <47 | 95 | 113 | 99 | 74 | – | – | – | – | – | – | – | – | – |
| < 34 | CCCCCCCCCCCCCCCCCNc1ccc(C(=O)O)cc1 | – | <57 | – | 87 | – | – | – | – | – | <87 | <86 | 77 | 80 | – | – |
| 0 | O=C(O)c1ccc(NC/C=C/c2ccccc2)cc1 | 43 | 44 | 86 | – | 70 | – | 96 | – | 85 | – | – | – | – | – | – |
| < 34 | CCCCCCCCCCCCCCCCNc1cccc(C(=O)O)c1 | – | 81 | – | 93 | – | – | – | – | – | 100 | 100 | 92 | 98 | – | – |
| < 56 | CCCCCCCCCCCCCCCNc1ccc(C(=O)O)cc1 | – | <60 | – | <79 | – | – | – | – | – | 90 | 86 | 80 | 72 | – | – |
| 26 | CCOC(=O)c1ccc(NC(=O)CCc2ccc(OC)cc2)cc1 | – | – | 80 | – | – | – | 98 | 85 | 98 | – | – | – | – | 89 | 105 |
| – | CCCCCCCCCCCCCCCCNc1ccc(C(=O)[O-])cc1.[Na+] [CETABEN SODIUM] | <60 | <41 | 90 | <60 | <76 | <75 | – | – | – | – | – | – | – | – | – |
| 58 | O=C(O)c1ccc(NCCCc2ccccc2F)cc1 | 55 | 52 | 87 | – | – | 58 | 81 | 85 | – | – | – | – | – | – | – |
| – | CCCCCCCCCC/C=C/CCCNc1ccc(C(=O)[O-])cc1.[Na+] | 117 | <63 | 86 | <82 | 93 | 112 | – | – | – | – | – | – | – | – | – |
| < 19 | CCCCCCCCCCc1ccc(CNc2ccc(C(=O)OCC)cc2)cc1 | – | 94 | – | 99 | – | – | – | – | – | 90 | 95 | <69 | 82 | – | – |

— ChEMBL document CHEMBL1122501, “Potential antiatherosclerotic agents. 2. (Aralkylamino)- and (alkylamino) benzoic acid analogues of cetaben” (1983)
